The source of these data is ChEMBL document CHEMBL3407335, “SAR-guided development and characterization of a potent antitumor compound toward B-cell neoplasms with no detectable cytotoxicity toward healthy cells” (J Med Chem, 2015).

The subject of experiment [1] is Jurkat. Put plainly: Cytotoxicity against human Jurkat cells after 24 hrs by MTT assay. Format: functional, cell-based. A general note: Tetrazolium dyes change colour on reduction, which living cells bring about.
Experiment [2] in a line: Cytotoxicity against human MEC1 cells after 48 hrs by CellTitre-Blue assay. Format: functional, cell-based. The note with it: MEC1, 48 h. The procedure, abridged: (§1)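 Screening used phenol red-free RPMI 1640 + L-glutamine with 10% FBS and 1% PenStrep. Exposure was 48 h in triplicate, with CellTiter-Blue read-out. IC50 came from at least two independent experiments, each in triplicate.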

For experiment [3], the system named is K562. Description: Cytotoxicity against human K562 cells after 24 hrs by MTT assay. The note with it: K562, 24 h. Format: functional, cell-based.
Experiment [4] in a line: Cytotoxicity against human OCI-LY7 cells after 48 hrs by CellTitre-Blue assay. Format: functional, cell-based. The note with it: OCI-Ly7, 48 h. The method, boiled down:
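OCI-LY7 assays were run in IMDM + GlutaMAX with 25 mM HEPES, phenol red, 20% FBS and 1% PenStrep. […] Viability was read by CellTiter-Blue. IC50 came from at least two independent experiments, each with three replicates.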

The nature of experiment [5]: Cytotoxicity against human U2940 cells after 48 hrs by CellTitre-Blue assay. Format: functional, cell-based. The note with it: U-2940, 48 h. The method, boiled down: as §1
Experiment [6] can be described thus: Cytotoxicity against mouse M210B4 cells after 48 hrs by CellTitre-Blue assay. The experiment is classed as cell-based. The note with it: M210B4, 48 h. The procedure, abridged: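 Murine bone marrow fibroblasts served as the non-malignant counter-screen. Compound was tested at six levels (0.1, 1, 5, 10, 50, 100 μM) for 48 h. Viability was read by CellTiter-Blue. IC50 came from at least two independent experiments with three replicates each.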

Experiment [7] is described as follows: Cytotoxicity against human HL60 cells assessed as reduction in cell viability at <1 uM after 48 hrs by CellTitre-Blue assay. The experiment is classed as functional, HL-60. The procedure, abridged:
(§2)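 Cell lines were maintained in RPMI 1640 + GlutaMAX with 10% FBS and 1% penicillin/streptomycin at 37 °C under 5% CO2. For the assay, cells went into phenol red-free RPMI 1640 + L-glutamine with 10% FBS and 1% PenStrep. They were incubated in triplicate with increasing compound concentrations for 48 h. Viability was read by CellTiter-Blue, normalized to vehicle-only cells, and reported as mean plus SD.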

Experiment [8] has as its system CCRF-CEM. Put plainly: Cytotoxicity against human CCRF-CEM cells after 48 hrs by CellTitre-Blue assay. Format: functional, cell-based. The method, boiled down: (§3)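 Cell lines in phenol red-free RPMI 1640 with L-glutamine, 10% FBS and 1% penicillin/streptomycin. Cells exposed in triplicate to increasing compound concentrations for 48 h at 37 °C. CellTiter-Blue read-out, normalized to vehicle-only cells. IC50 from two independent experiments.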

Experiment [9] has as its system PBMC. Description: Cytotoxicity against healthy human PBMC after 48 hrs by CellTitre-Blue assay. Format: cell-based. The method, boiled down: (§4)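 Cryopreserved PBMC (CLL patients N = 15; healthy donors N = 4) thawed and cultured overnight in phenol red-free RPMI 1640 with L-glutamine and 20% FBS. Suspension culture at 300 000 cells per well with increasing compound concentrations for 48 h, in triplicate. CellTiter-Blue viability normalized to vehicle; IC50 fitted from the mean values of all samples.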

Experiment [10] can be described thus: Cytotoxicity against human HL60 cells after 48 hrs by CellTitre-Blue assay. Format: functional, cell-based. The note with it: HL-60, 48 h. The method, boiled down:
as §3

Experiment [11] can be described thus: Cytotoxicity against human SUDHL9 cells after 48 hrs by CellTitre-Blue assay. Format: functional, cell-based. The note with it: SUDHL9, 48 h. The procedure, abridged:
as §3

The nature of experiment [12]: Cytotoxicity against human SU-DHL6 cells after 48 hrs by CellTitre-Blue assay. Format: functional, cell-based. The note with it: SU-DHL-6, 48 h. The method, boiled down: as §3
Experiment [13] relates to PBMC. Put plainly: Cytotoxicity against patient PBMC after 48 hrs by CellTitre-Blue assay. Format: cell-based. The note with it: Homo sapiens. The method, boiled down:
as §4

For experiment [14], the system named is CCRF-CEM. Put plainly: Cytotoxicity against human CCRF-CEM cells assessed as reduction in cell viability at <1 uM after 48 hrs by CellTitre-Blue assay. Format: functional. The procedure, abridged: as §2
Experiment [15] concerns K562. Description: Cytotoxicity against human K562 cells assessed as reduction in cell viability at <1 uM after 48 hrs by CellTitre-Blue assay. The experiment is classed as functional. The method, boiled down:
as §2

Experiment [16] has as its system Jurkat. Put plainly: Cytotoxicity against human Jurkat cells after 48 hrs by CellTitre-Blue assay. Format: functional, cell-based. The procedure, abridged:
as §3

Experiment [17] relates to PBMC. Put plainly: Cytotoxicity against patient PBMC after 48 hrs by CellTitre-Blue assay in presenc of mouse M210B4 cells. Format: cell-based. The note with it: Homo sapiens. The procedure, abridged: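 M2-10B4 mouse fibroblasts were seeded and left overnight to form a confluent layer. Medium was then replaced by 3 million PBMC from CLL patients (N = 9), which had been thawed and held overnight, in RPMI with 20% FBS. Cocultures were exposed to increasing compound concentrations for 48 h, in triplicate. CellTiter-Blue viability normalized to vehicle; IC50 from mean values of all samples.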

For experiment [18], the system named is Jurkat. Put plainly: Cytotoxicity against human Jurkat cells assessed as reduction in cell viability at <1 uM after 48 hrs by CellTitre-Blue assay. The experiment is classed as functional. The method, boiled down:
as §2

The term IC50 denotes the point on the concentration scale where inhibition reaches its midpoint. Low readings indicate greater potency in that assay, high ones weaker potency in that assay. For the compound `CCOc1ccccc1C(=O)/C=C/c1ccc2ccccc2c1`, the IC50 in experiment [1] is 21000 nM; in experiment [2] it was 60 nM; in experiment [3], 40000 nM; in experiment [4], 60 nM; in experiment [5], 2400 nM; in experiment [6], 7800 nM.
As to `COc1ccccc1C(=O)/C=C/c1ccc2ccccc2c1`, the IC50 in [2] came to 430 nM; in experiment [4], 460 nM; in experiment [5] it was 4100 nM; in [6], 42000 nM.
The corresponding values for `CCCOc1ccccc1C(=O)/C=C/c1ccc2ccccc2c1` are 130 nM, 100 nM, 5300 nM and over 100000 nM.
For `CCCCOc1ccccc1C(=O)/C=C/c1ccc2ccccc2c1`, the IC50 in experiment [2] is 700 nM; in experiment [4], 120 nM; in experiment [5], 5300 nM; in experiment [6] it was over 100000 nM.
As for `CC(C)Oc1ccccc1C(=O)/C=C/c1ccc2ccccc2c1`, the half-maximal inhibitory concentration (IC50) in experiment [2] was 1200 nM; in [4], 150 nM; in experiment [5], 11000 nM; in experiment [6], over 100000 nM.
In the same order, the values of `Cc1ccccc1C(=O)/C=C/c1ccc2ccccc2c1` are 6400 nM, 4900 nM, 10000 nM and 72000 nM.
In the same order, the values of `CCOc1ccccc1C(=O)/C=C/c1ccc2cc(OC)ccc2c1` are 7200 nM, 1000 nM, 25000 nM and over 100000 nM.
In the same order, the values of `C=Cc1cccc(/C=C/C(=O)c2ccccc2OCC)c1` are 200 nM, 500 nM, 2500 nM and over 100000 nM.
Regarding `CCOc1ccccc1C(=O)/C=C/c1ccc2c(c1)OCO2`, the IC50 in experiment [2] was 1100 nM; in [4], 130 nM; in [5] it was 9500 nM; in experiment [6], over 100000 nM.
In the same order, the values of `CCOc1ccccc1C(=O)/C=C/c1cccc2ccccc12` are 1900 nM, 1500 nM, 7400 nM and 17000 nM.
With `CCOc1ccccc1C(=O)/C=C/c1c2ccccc2cc2ccccc12`, the IC50 in experiment [2], in experiment [4] and in experiment [5] was over 100000 nM in each case.
Turning to `CCOc1ccccc1C(=O)/C=C/c1cc2ccccc2c2ccccc12`, the half-inhibitory concentration (IC50) in experiment [2] was 1600 nM; in experiment [4] it was 680 nM; in experiment [5], 40000 nM; in experiment [6] it was over 100000 nM.
In the same order, the values of `CCOc1ccccc1C(=O)/C=C/c1ccc2sccc2c1` are 340 nM, 340 nM, 9100 nM and 21000 nM.
The corresponding values for `CCOc1ccccc1C(=O)/C=C/c1csc2ccccc12` are 170 nM, 100 nM, 860 nM and 8200 nM.
In the case of `CCOc1ccccc1C(=O)/C=C/c1cc2ccccc2[nH]1`, the Activity was under 30% in experiment [7], under 30% in [14], 60% in experiment [15] and under 30% in [18]. In addition, the IC50 came out at 32 nM in experiment [8]; 14000 nM in [9]; 16 nM in [10]; 31 nM in [11]; 22 nM in [2]; 56 nM in [12]. Also, the IC50 in [13] is 1200 nM; in [16] it was 38 nM; in experiment [17], 680 nM; in experiment [4], 52 nM; in experiment [5], 2900 nM; in experiment [6] it was 19000 nM.
For the compound `CCOc1cccc(C(=O)/C=C/c2ccc3ccccc3c2)c1`, the IC50 in [2] was determined as 2900 nM; in experiment [4], 1800 nM; in experiment [5], 16000 nM.
In the same order, the values of `CCOc1cccc(C(=O)/C=C/c2csc3ccccc23)c1` are 2200 nM, 1700 nM and 7600 nM.
As for `CCOc1ccc(C(=O)/C=C/c2csc3ccccc23)cc1`, the IC50 in experiment [2] worked out at 7500 nM; in [4], 4800 nM; in experiment [5], 15000 nM.
With `CCOc1cccc(C(=O)/C=C/c2cc3ccccc3[nH]2)c1`, the IC50 in [2] turned out to be 3300 nM; in experiment [4] it was 4800 nM.
For `CCOc1ccc(C(=O)/C=C/c2cc3ccccc3[nH]2)cc1`, the half-maximal inhibitory concentration (IC50) in experiment [2] was over 100000 nM; in experiment [4] it was 25000 nM.
Consider `Nc1nc(F)nc2c1ncn2[C@@H]1O[C@H](CO)[C@@H](O)[C@@H]1O` [FLUDARABINE], for which the figures for the half-maximal inhibitory concentration (IC50) in experiment [9], in [13] and in [17] were 14000 nM, 1900 nM and 10000 nM, respectively.
